Measured values taken from ChEMBL document CHEMBL4422612, “Small Molecule Inhibitor that Stabilizes the Autoinhibited Conformation of the Oncogenic Tyrosine Phosphatase SHP2” (J Med Chem, 2019).

Tests used:
[1] = system: NCI-H661; assay: Induction of apoptosis in human NCI-H661 cells assessed as early apoptotic cells at 10 uM after 24 hrs by Annexin V/FITC-staining based FACS analysis (reference value: 5%); type: functional
[2] = system: NCI-H661; assay: Induction of apoptosis in human NCI-H661 cells assessed as viable cells at 20 uM after 24 hrs by Annexin V/FITC-staining based FACS analysis (reference value: 86.9%); type: functional; settings: NCI-H661, 24 h, read-out: Activity
[3] = molecular target: Tyrosine-protein phosphatase non-receptor type 11 (Homo sapiens, UniProt Q06124, E76K); assay: Inhibition of recombinant full length human GST-tagged SHP2 E76K mutant using phospho-peptide as substrate pre-incubated for 30 mins before substrate addition and measured after 30 mins
Chain of Tyrosine-protein phosphatase non-receptor type 11 (Homo sapiens, UniProt Q06124, E76K) (Q06124 as listed by the source E76K): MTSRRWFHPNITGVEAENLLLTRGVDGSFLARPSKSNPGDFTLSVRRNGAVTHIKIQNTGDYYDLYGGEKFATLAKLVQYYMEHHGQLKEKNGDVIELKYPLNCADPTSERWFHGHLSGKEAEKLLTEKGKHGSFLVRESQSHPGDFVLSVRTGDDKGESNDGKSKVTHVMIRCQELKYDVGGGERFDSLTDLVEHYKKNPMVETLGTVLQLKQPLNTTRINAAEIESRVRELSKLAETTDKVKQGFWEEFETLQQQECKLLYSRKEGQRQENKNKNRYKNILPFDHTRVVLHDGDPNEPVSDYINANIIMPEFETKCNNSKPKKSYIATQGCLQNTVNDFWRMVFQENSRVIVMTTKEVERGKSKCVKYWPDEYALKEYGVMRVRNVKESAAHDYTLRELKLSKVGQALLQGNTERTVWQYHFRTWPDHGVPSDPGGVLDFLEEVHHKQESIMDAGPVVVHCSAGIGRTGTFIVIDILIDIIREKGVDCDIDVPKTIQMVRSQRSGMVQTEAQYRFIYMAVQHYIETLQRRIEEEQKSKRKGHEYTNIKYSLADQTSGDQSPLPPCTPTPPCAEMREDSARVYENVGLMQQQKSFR

[4] = system: NCI-H661; assay: Induction of apoptosis in human NCI-H661 cells assessed as viable cells at 10 uM after 24 hrs by Annexin V/FITC-staining based FACS analysis (reference value: 86.9%); type: functional; settings: NCI-H661, 24 h, read-out: Activity
[5] = molecular target: T1, Tyrosine-protein phosphatase non-receptor type 11 (Homo sapiens, UniProt Q06124); assay: Inhibition of recombinant full length human GST-tagged SHP2 PTP domain using phospho-peptide as substrate pre-incubated for 30 mins before substrate addition and measured after 30 mins
T1 sequence (Q06124 whole entry): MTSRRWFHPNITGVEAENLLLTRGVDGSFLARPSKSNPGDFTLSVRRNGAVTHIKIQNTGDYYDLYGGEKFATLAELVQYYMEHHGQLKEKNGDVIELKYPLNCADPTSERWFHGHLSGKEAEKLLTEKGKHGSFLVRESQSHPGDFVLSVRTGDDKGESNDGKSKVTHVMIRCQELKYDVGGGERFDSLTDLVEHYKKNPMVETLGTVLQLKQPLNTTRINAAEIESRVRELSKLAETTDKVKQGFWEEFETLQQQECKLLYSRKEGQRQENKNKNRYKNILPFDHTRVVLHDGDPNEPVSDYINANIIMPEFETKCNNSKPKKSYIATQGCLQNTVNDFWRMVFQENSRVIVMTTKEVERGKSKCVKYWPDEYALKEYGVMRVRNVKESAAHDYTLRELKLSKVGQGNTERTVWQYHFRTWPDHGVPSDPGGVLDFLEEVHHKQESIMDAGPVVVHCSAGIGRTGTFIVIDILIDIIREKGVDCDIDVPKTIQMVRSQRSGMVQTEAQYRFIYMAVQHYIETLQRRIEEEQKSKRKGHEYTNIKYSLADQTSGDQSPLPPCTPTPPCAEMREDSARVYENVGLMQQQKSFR

[6] = system: MEF; assay: Growth inhibition of PTPN11-depleted MEF at 6 uM after 24 to 72 hrs by cell proliferation-based assay; settings: mouse
In short: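 Ptpn11 fl/fl and Ptpn11 +/+ MEFs, both Ade-Cre+, infected with adeno-Cre, then given 6 µM compound or DMSO. Growth measured at 24, 48 and 72 h by One Solution proliferation assay. SHP2 loss confirmed by immunoblot. Triplicates from one of three experiments.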

[7] = system: NCI-H661; assay: Induction of apoptosis in human NCI-H661 cells assessed as late apoptotic cells at 20 uM after 24 hrs by Annexin V/FITC-staining based FACS analysis (reference value: 3.5%); type: functional
[8] = system: NCI-H661; assay: Induction of apoptosis in human NCI-H661 cells assessed as early apoptotic cells at 20 uM after 24 hrs by Annexin V/FITC-staining based FACS analysis (reference value: 5%); type: functional
[9] = system: NCI-H661; assay: Induction of apoptosis in human NCI-H661 cells assessed as late apoptotic cells at 10 uM after 24 hrs by Annexin V/FITC-staining based FACS analysis (reference value: 3.5%); type: functional
[10] = molecular target: Tyrosine-protein phosphatase non-receptor type 6 (Homo sapiens, UniProt P29350); assay: Inhibition of wild type recombinant human SHP1 using H-Glu-Phe-pTyr-Ala-Glu-Val-Gly-Arg-Ser-Pro-Pro-Asp-Pro-Ala-Lys as substrate preincubated for 30 mins followed by substrate addition and measured after 30 mins by Malachite Green-reagent based assay
Chain of Tyrosine-protein phosphatase non-receptor type 6 (P29350 whole entry): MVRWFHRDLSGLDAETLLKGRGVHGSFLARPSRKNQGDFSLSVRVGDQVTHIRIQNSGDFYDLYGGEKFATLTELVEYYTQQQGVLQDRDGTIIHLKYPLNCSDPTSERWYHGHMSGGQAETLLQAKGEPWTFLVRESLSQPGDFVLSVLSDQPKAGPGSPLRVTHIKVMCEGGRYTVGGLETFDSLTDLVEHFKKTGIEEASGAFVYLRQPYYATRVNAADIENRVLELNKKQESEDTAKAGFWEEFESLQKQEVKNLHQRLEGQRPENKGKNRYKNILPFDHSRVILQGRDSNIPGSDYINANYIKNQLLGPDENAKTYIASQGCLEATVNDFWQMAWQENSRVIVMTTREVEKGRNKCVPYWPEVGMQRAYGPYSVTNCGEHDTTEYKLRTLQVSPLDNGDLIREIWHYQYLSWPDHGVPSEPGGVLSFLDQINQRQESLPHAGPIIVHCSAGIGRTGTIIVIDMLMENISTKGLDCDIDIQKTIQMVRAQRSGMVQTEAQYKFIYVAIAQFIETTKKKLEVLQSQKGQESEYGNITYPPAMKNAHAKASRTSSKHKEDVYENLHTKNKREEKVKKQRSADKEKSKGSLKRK
In short: (§1)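 Full-length SHP2 or SHP1 (0.1 µg) preincubated with compound 30 min at room temperature in 25 mM Tris-HCl pH 7.4, 50 mM NaCl, 5 mM DTT, 2.5 mM EDTA. Phospho-peptide substrate added to 50 µM final; 30 min at 30 °C. Released phosphate read by Malachite Green at OD620. IC50 from six concentrations; three experiments.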

[11] = system: NCI-H661; assay: Induction of apoptosis in human NCI-H661 cells assessed as necrotic cells at 20 uM after 24 hrs by Annexin V/FITC-staining based FACS analysis (reference value: 4.6%); type: functional
[12] = system: NCI-H661; assay: Induction of apoptosis in human NCI-H661 cells assessed as necrotic cells at 10 uM after 24 hrs by Annexin V/FITC-staining based FACS analysis (reference value: 4.6%); type: functional
[13] = molecular target: T1, Tyrosine-protein phosphatase non-receptor type 11; assay: Binding affinity to full length wild type His-tagged SHP2 (unknown origin) by MST assay
In short: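 His-tagged SHP2 (200 nM) in 50 mM Tris-HCl pH 8.0, 10 mM NaCl, 0.005% Tween 20, labelled with red-tris-NTA dye. Mixed 1:1 with a 15-step 2-fold dilution series from 600 µM made in PBS/0.005% Tween 20. MST run at 50% power with red filter; one-site fit gives Kd. Mean ± SD of three experiments.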

[14] = molecular target: T1, Tyrosine-protein phosphatase non-receptor type 11; assay: Inhibition of wild type recombinant human SHP2 using H-Glu-Phe-pTyr-Ala-Glu-Val-Gly-Arg-Ser-Pro-Pro-Asp-Pro-Ala-Lys as substrate preincubated for 30 mins followed by substrate addition and measured after 30 mins by Malachite Green-reagent based assay; in short: as §1

IC50 [3]: 7.67 µM
IC50 [5]: 20.9 µM
IC50 [10]: 72.7 µM
Kd [13]: 69 µM
IC50 [14]: 9.8 µM
SMILES: CCOc1cc(O)c(C(=O)/C=C/c2ccc(Cl)cc2Cl)cc1CN1CCC=C(n2c(=O)[nH]c3ccccc32)C1
Activity [1]: 9.7%
viability at 20 µM [2]: 57.6%
viability at 10 µM [4]: 76.8%
Activity [6]: Non-Toxic
Activity [7]: 21%
Activity [8]: 12.6%
Activity [9]: 7.3%
Activity [11]: 8.9%
Activity [12]: 6.2%
